We go through two proteins from ChEMBL document CHEMBL1138849, “5-substituted tetrazoles as bioisosteres of carboxylic acids. Bioisosterism and mechanistic studies on glutathione reductase inhibitors as antimalarials” (J Med Chem, 2004).

Substrate in data set [1]: CC1=CC(=O)c2ccccc2C1=O
Description: Michaelis-Menten constant against human glutathione reductase. In a few lines: (§1)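 Recombinant human or P. falciparum GR run as a quinone reductase without GSSG. Mix: 100 mM phosphate pH 7.0, 200 mM KCl, 100 μM NADPH, 1% DMSO, enzyme, and naphthoquinone at 10 levels from 10 to 400 μM. NADPH oxidation read at 340 nm (ε 6.22 mM⁻¹ cm⁻¹). Steady-state rates fitted to Michaelis–Menten by nonlinear regression to give Km and Vmax; kcat and kcat/Km calculated.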

Compound in data set [2]: N[C@@H](CCC(=O)N[C@@H](CSSC[C@H](NC(=O)CC[C@H](N)C(=O)O)C(=O)NCC(=O)O)C(=O)NCC(=O)O)C(=O)O
Description: Inhibitory concentration against glutathione reductase (In presence of NADPH). As to conditions: Plasmodium falciparum.

Substrate in data set [3]: CC1=CC(=O)c2ccccc2C1=O
Description: Michaelis-Menten constant against Plasmodium falciparum glutathione reductase. In outline:
as §1

B1: Glutathione reductase, mitochondrial (Homo sapiens), P00390 (protein)
chain: MALLPRALSAGAGPSWRRAARAFRGFLLLLPEPAALTRALSRAMACRQEPQPQGPPPAAGAVASYDYLVIGGGSGGLASARRAAELGARAAVVESHKLGGTCVNVGCVPKKVMWNTAVHSEFMHDHADYGFPSCEGKFNWRVIKEKRDAYVSRLNAIYQNNLTKSHIEIIRGHAAFTSDPKPTIEVSGKKYTAPHILIATGGMPSTPHESQIPGASLGITSDGFFQLEELPGRSVIVGAGYIAVEMAGILSALGSKTSLMIRHDKVLRSFDSMISTNCTEELENAGVEVLKFSQVKEVKKTLSGLEVSMVTAVPGRLPVMTMIPDVDCLLWAIGRVPNTKDLSLNKLGIQTDDKGHIIVDEFQNTNVKGIYAVGDVCGKALLTPVAIAAGRKLAHRLFEYKEDSKLDYNNIPTVVFSHPPIGTVGLTEDEAIHKYGIENVKTYSTSFTPMYHAVTKRKTKCVMKMVCANKEEKVVGIHMQGLGCDEMLQGFAVAVKMGATKADFDNTVAIHPTSSEELVTLR
As to B1, the Michaelis-Menten constant (Km) in data set [1] is 31.2 µM.

B2: Glutathione reductase (Plasmodium falciparum 3D7), O15770 (protein)
chain: MYKHRYFHFFFFFFFFLVSTKIIRSFTFLNNNTNLSNPVYFKKKANMVYDLIVIGGGSGGMAAARRAARHNAKVALVEKSRLGGTCVNVGCVPKKIMFNAASVHDILENSRHYGFDTKFSFNLPLLVERRDKYIQRLNNIYRQNLSKDKVDLYEGTASFLSENRILIKGTKDNNNKDNGPLNEEILEGRNILIAVGNKPVFPPVKGIENTISSDEFFNIKESKKIGIVGSGYIAVELINVIKRLGIDSYIFARGNRILRKFDESVINVLENDMKKNNINIVTFADVVEIKKVSDKNLSIHLSDGRIYEHFDHVIYCVGRSPDTENLNLEKLNVETNNNYIVVDENQRTSVNNIYAVGDCCMVKKSKEIEDLNLLKLYNEETYLNKKENVTEDIFYNVQLTPVAINAGRLLADRLFLKKTRKTNYKLIPTVIFSHPPIGTIGLSEEAAIQIYGKENVKIYESKFTNLFFSVYDIEPELKEKTYLKLVCVGKDELIKGLHIIGLNADEIVQGFAVALKMNATKKDFDETIPIHPTAAEEFLTLQPWMK
Take B2: the Km in data set [2] was found to be 115 µM; in data set [3], 82.2 µM.

As usually defined, the Km is the concentration of substrate that gives half-maximal velocity.
